Screening data (PubChem BioAssay)
ABCG2 inh = human ABCG2 inhibition, ABCB1 as counter-screen | Q9UNQ0 | IgMXP3 cells, JC-1 efflux, flow cytometry | inhibition, % at 6.6 µM | 190,000 compounds, 0.1% hits | AID 1325;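 active = inhibition above 80%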
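Test system: IgMXP3 (ABCG2) plus far-red-tagged CCRF-Adr (ABCB1) cells / Amount: 3 million cells/mL in well / Reagent: JC-1 transporter substrate / Timing: 10 min compound exposure, 25 °C / Signal: flow cytometry, 530 nm JC-1 signal / Read-out: percent efflux inhibition, scaled nicardipine 100% to DMSO 0% / Benchmarks: nicardipine as high control, DMSO as low control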
RAM network inh = inhibitors of the yeast RAM network; S. cerevisiae dse1pr::URA3 reporter, 5-FOA growth OD615, 2 d; analog-sensitive cbk1-as2 kinase mutant strain; inhibition, % at 50 µM; 190,000 compounds, 1.8% hits; AID 868;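 active = inhibition above a set limit, 3 SD over mean compound inhibition, cut at about 8.4% in these data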;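 note: inhibition rescues growth on 5-FOA so higher OD means more RAM inhibition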
WT yeast gro inh = growth inhibition of WT yeast, mitochondrial fusion screen | mitochondrial fusion phenotypic screen, WT strain | inhibition, % at 10 µM | 190,000 compounds, 2.1% hits; in the data active = inhibition above about 58%; tested in S. cerevisiae
ABCB1 inh = blocks JC-1 efflux by human ABCB1 transporter; P08183; CCRF-Adr cells, flow cytometry; inhibition, % at 6.6 µM; 190,000 compounds, 0.067% hits; AID 1326; in the data active = inhibition above about 40%;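 note: higher value means more JC-1 retained so stronger ABCB1 efflux block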
Target sequence (P08183 whole entry, looked up): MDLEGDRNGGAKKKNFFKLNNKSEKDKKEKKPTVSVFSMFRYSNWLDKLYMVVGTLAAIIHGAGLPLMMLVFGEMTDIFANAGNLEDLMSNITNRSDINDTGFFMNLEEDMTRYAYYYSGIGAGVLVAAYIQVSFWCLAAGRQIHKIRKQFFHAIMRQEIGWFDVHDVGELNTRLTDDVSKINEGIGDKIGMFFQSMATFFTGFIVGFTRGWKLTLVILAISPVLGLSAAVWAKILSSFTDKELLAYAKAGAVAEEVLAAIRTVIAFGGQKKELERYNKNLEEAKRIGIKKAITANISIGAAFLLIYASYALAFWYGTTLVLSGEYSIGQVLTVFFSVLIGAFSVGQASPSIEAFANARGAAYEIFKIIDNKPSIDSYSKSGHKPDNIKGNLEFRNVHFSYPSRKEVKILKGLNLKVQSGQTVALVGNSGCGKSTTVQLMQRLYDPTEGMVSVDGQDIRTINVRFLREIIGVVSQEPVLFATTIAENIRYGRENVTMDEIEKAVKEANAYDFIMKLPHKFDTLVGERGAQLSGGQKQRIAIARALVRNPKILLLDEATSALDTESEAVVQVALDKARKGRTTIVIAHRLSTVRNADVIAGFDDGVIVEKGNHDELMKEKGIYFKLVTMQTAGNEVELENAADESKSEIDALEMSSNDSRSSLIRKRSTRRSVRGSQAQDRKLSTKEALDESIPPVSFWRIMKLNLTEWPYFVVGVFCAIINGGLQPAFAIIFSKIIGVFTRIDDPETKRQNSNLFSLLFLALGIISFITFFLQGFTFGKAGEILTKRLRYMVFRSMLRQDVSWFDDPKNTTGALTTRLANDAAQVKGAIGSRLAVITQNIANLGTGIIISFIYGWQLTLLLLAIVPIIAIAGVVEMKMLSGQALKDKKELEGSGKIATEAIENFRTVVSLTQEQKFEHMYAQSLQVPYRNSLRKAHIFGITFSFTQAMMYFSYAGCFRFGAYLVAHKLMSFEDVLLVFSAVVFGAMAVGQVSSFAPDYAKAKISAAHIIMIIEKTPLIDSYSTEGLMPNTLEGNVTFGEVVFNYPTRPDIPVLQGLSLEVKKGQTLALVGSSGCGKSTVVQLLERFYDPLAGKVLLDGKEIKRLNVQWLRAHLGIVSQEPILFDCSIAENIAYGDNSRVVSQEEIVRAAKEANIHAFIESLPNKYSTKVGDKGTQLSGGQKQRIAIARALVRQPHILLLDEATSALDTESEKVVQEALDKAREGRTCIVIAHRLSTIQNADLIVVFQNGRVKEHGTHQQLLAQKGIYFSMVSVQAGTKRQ
Lmaj promast = inhibitors of Leishmania major promastigote growth; AID 1063; Leishmania major promastigotes, resazurin fluorescence viability; inhibition, % at 10 µM; 200,000 compounds, 9% hits; in the data active = inhibition above about 50%;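 note: promastigotes grown with compound for 44 hours at 28 °C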
A number is an active result; - = inactive; . = not tested or not shown. Rows were chosen to be rich in hits. Some 12% of all compounds tested hit in one or more screens of this group.

SMILES | ABCG2 inh | RAM network inh | WT yeast gro inh | ABCB1 inh | Lmaj promast
CCOc1ccc(-n2c(SCC(=O)NCc3ccco3)nnc2-c2c[nH]c3ccccc23)cc1 | - | - | - | - | 92.6
Fc1ccccc1Cc1noc(CN2CCN(Cc3ccc4c(c3)OCO4)CC2)n1 | - | - | - | - | 83.9
CC(C)(C)NC(=O)CSc1nc2ccc(Nc3nc(N4CCOCC4)nc(N4CCOCC4)n3)cc2s1 | - | - | - | - | 77
O=c1[nH]c(SCc2ccc([N+](=O)[O-])cc2)nc2[nH]ncc12 | - | - | - | - | -
CC(=O)c1c(C)[nH]c(C2=NNC(=NCc3ccccc3)SC2)c1C | - | - | - | - | -
COc1ccc2[nH]cc(CCNS(=O)(=O)Cc3ccccc3)c2c1 | - | - | - | - | -
COc1cccc(-c2cc3nc4c(c(NCC(C)(C)CN(C)C)n3n2)CCCC4)c1 | - | - | - | - | 77.2
COc1ccc2c(c1)c1nnc(SC)nc1n2C | - | - | - | - | 95.7
COCCNC(=O)CNC(=S)N(CCCN1CCOCC1)Cc1cccs1 | - | - | - | - | -
Cc1ccc(NC(=O)c2ccc(Nc3c([N+](=O)[O-])cc([N+](=O)[O-])cc3[N+](=O)[O-])cc2)cc1 | - | - | 59.8 | - | 100.4
Cc1ccc(-n2c(SCC(=O)NCc3ccco3)nc3sc4c(c3c2=O)CC(C)(C)SC4)cc1 | - | 10 | - | - | -
CC(=O)c1ccc(OCC(O)CN2CCN(Cc3ccccc3)CC2)cc1 (stereo not given) | - | - | - | - | 93.7
CCCc1nnc(NC(=O)CCC(=O)NC2CCCc3ccccc32)s1 (stereo not given) | - | - | - | - | -
CCCCOC(=O)C1=C(C)NC(=O)NC1c1ccc([N+](=O)[O-])s1 (stereo not given) | - | - | - | - | -
Cc1ccc(OCCSCc2nc3ccccc3[nH]2)cc1 | - | - | - | - | -
CC(C)CCNC(=O)CCCOc1cc(=O)n(C)c2ccccc12 | - | - | 96.5 | - | -
COc1ccc(Cl)cc1NC(=S)N(CCCN1CCOCC1)Cc1cn(C)c2ccccc12 | - | - | - | - | 100
FC(F)(F)c1nc(N2CCCC2)ncc1-c1nnnn1-c1ccccc1 | - | - | 60.1 | - | -
CCOC(=O)CC1CCCCN1Cc1cn[nH]c1-c1ccc(F)cc1F (stereo not given) | - | - | - | - | -
CCO[C@@H]1OC(C(=O)N2CCCCCCC2)=C[C@H](c2ccc(C(F)(F)F)cc2)[C@H]1CCCO | - | - | - | - | -
COCCn1cnc2c1c(=O)n(CC(=O)OCC(=O)NCCCc1ccccc1)c(=O)n2Cc1ccccc1 | - | - | - | - | 50.9
Cc1nc(C)c(/C(O)=C/c2nc3ccccc3oc2=O)s1 | - | - | - | - | 75.7
COc1ccc(NC(=O)CNc2cccc(C#N)c2)cc1Cl | - | - | 71 | - | -
Cc1cc(Cl)ccc1NC(=O)CSc1nnc(Cc2cccs2)n1Cc1ccco1 | - | - | - | - | 86
CCOC(=O)c1c(-c2ccccc2)csc1NC(=O)/C(C#N)=C/c1ccc(OC)c(OC)c1 | - | - | - | - | -
SMILES | ABCG2 inh | RAM network inh | WT yeast gro inh | ABCB1 inh | Lmaj promast
CC(=O)N(Cc1ccco1)c1nc(C(=O)Nc2ccc(Cl)cc2)c(C)s1 | - | - | - | - | -
Cc1nnc(NN2CCOCC2)[nH]c1=O | - | - | - | - | -
CCCCOc1ccc(C(=O)N2CCC(C)CC2)cc1 | - | - | - | - | -
CC(C)NC(=O)NC(=O)COc1ccc(Br)cc1Br | - | - | - | - | 67
COc1ccc(CNCCSc2nnnn2C)cc1OC | - | - | - | - | -
COc1ccc(N(C(=O)c2ccco2)C(C(=O)NC2CCCC2)c2ccc(N(C)C)cc2)cc1 (stereo not given) | - | - | - | - | 54
O=C(CSc1nnc2c(n1)[nH]c1ccc(S(=O)(=O)N3CCOCC3)cc12)Nc1ccc(F)c(F)c1 | - | - | - | - | -
CCN(CC)S(=O)(=O)c1cccc(C(=O)N[C@H](C(=O)NCc2ccc(Cl)cc2)C(C)C)c1 | - | - | - | - | -
Cc1nc2ccccc2nc1OCC(=O)NCC(F)(F)F | - | - | - | - | 58
COc1ccc(OCCCN2CCCC(C)C2)cc1 (stereo not given) | - | - | - | - | 97
CC(C)(C)c1ccc(C(=O)OCCNC(=O)c2c(Cl)nc3ccccn23)cc1 | - | - | - | - | 75.6
CCOC(=O)N1CCC(N(CCOC)C(=S)Nc2cccc(SC)c2)CC1 | - | - | - | - | 64.8
COc1cc(CNCCCN2CCOCC2)c(Br)cc1OCC(=O)Nc1ccccc1C | - | - | - | - | 57
NNC(=O)CNS(=O)(=O)c1ccc([N+](=O)[O-])cc1 | - | - | - | - | -
O=C(COC(=O)COc1ccc(Cl)cc1)NCc1cccs1 | - | - | - | - | -
Cc1ccc(NC(=O)NCc2ccccn2)cc1 | - | - | - | - | -
CCOCCCNC(=O)c1cc(Sc2ccc(C)cc2)nc2ccccc12 | - | 10.9 | - | - | -
CCCCn1nnnc1NCc1ccc(N(CC)CC)cc1 | - | - | - | - | -
CC(NCc1ccc(-c2ccccc2)cc1)C(O)c1ccccc1 (stereo not given) | - | - | - | - | 99
O=C(CNC(c1ccccc1)c1ccccc1)Nc1c(F)cccc1F | - | - | - | - | -
CC(=O)Nc1ccc(S(=O)(=O)N2CCC(c3nc4ccc(C)cc4[nH]3)CC2)cc1 | - | - | - | - | -
N#Cc1cc(-c2ccccc2)cnc1Sc1ccccc1 | - | 9.2 | - | - | -
NC(=O)CN(c1ccc(Cl)cc1)S(=O)(=O)c1ccccc1 | - | - | - | - | -
O=C(COC(=O)c1ccccn1)Nc1ncc(C(F)(F)F)cc1Cl | - | - | - | - | -
O=C(Nc1ccccc1)N1CCC(C(=O)N2CCN(c3ccccc3F)CC2)CC1 | - | - | - | - | -
SMILES | ABCG2 inh | RAM network inh | WT yeast gro inh | ABCB1 inh | Lmaj promast
Cc1[nH]c2c(C)cccc2c1CCNC(=O)c1ccc2c(c1[N+](=O)[O-])C(=O)c1ccccc1C2=O | - | - | - | - | 100
CC(C)CNC(=S)NC(=O)c1ccc(F)cc1 | - | - | - | - | -
Cc1ccc(N(CC(N)=O)C2SC(=O)N(Cc3ccccc3)C2=O)cc1 (stereo not given) | - | 9.4 | - | - | -
COc1ccc(NC(=O)NC23CC4(C)CC(C)(CC(C)(C4)C2)C3)cc1 | - | - | - | - | 95
COC(=O)c1c(NC(=O)CN2CCC3(O)CCCCC3C2c2ccc(OC)cc2OC)sc(C)c1C (stereo not given) | - | - | 59.3 | - | 61.8
CC1C/C(=N\NC(=S)NC(C)C)CC(C)(C)C1 (stereo not given) | - | - | 65 | - | 100
